According to ChEMBL document CHEMBL3259704, “Second generation steroidal 4-aminoquinolines are potent, dual-target inhibitors of the botulinum neurotoxin serotype A metalloprotease and P. falciparum malaria” (J Med Chem, 2014):

Legend:
Plasmodium falciparum [1] = assay: Antimalarial activity against CQ, MFQ-susceptible Plasmodium falciparum D6 clone Sierra 1/UNC isolate assessed as inhibition of parasite proliferation by MSF assay; assay type: functional, organism-based
Outline: (§1)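 SYBR Green I fluorescence (MSF) microtiter drug-sensitivity assay: malarial DNA content is the measure of in vitro parasite proliferation. Resistance index is the IC90 ratio of the resistant strain to D6.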

Plasmodium falciparum [2] = assay: Antimalarial activity against CQ, MFQ-resistant Plasmodium falciparum TM91C235 clone Southeast asian isolate assessed as inhibition of parasite proliferation by MSF assay; assay type: functional, organism-based; outline: as §1
[3] = target: Botulinum neurotoxin type A (Clostridium botulinum) (UniProt P0DPI0); assay: Inhibition of Clostridium botulinum recombinant BoNT/A light chain using N-terminal acetylated, C-terminal aminated SNAP-25 (187-203) as substrate at 20 uM by reverse-phase HPLC analysis
Outline: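 Recombinant BoNT/A LC with SNAP-25 187–203 peptide substrate in 40 mM HEPES–0.05% Tween, pH 7.3, with 0.5 mg/mL BSA and 50 μM excess Zn, at 37 °C. Quenched with TFA; reverse-phase HPLC product/substrate peak areas give percent inhibition, run in duplicate.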

[4] = target: Botulinum neurotoxin type A (Clostridium botulinum, UniProt P0DPI0); assay: Inhibition of Clostridium botulinum recombinant BoNT/A light chain using N-terminal acetylated, C-terminal aminated SNAP-25 (187-203) as substrate by reverse-phase HPLC analysis
Outline: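 Same HPLC LC cleavage assay (pH 7.3 HEPES/Tween, BSA, excess Zn, 37 °C). […] Ki comes from velocity versus substrate at several inhibitor levels, globally fit to a competitive model.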

Plasmodium falciparum [5] = assay: Antimalarial activity against CQ-resistant, MFQ-susceptible Plasmodium falciparum W2 clone Indochina 1 isolate assessed as inhibition of parasite proliferation by MSF assay; assay type: functional, organism-based; outline: as §1
HepG2 = assay: Cytotoxicity against human HepG2 cells assessed as cell viability after 48 hrs by MTT assay; assay type: cell-based; conditions: HepG2, 48 h
[6] = Selectivity index, ratio of IC50 for human HepG2 cells to IC50 for CQ-resistant, MFQ-susceptible Plasmodium falciparum W2 clone Indochina 1 isolate; assay type: toxicity, cell-based; conditions: read-out: Ratio IC50
[7] = Selectivity index, ratio of IC50 for human HepG2 cells to IC50 for CQ, MFQ-resistant Plasmodium falciparum TM91C235 clone Southeast asian isolate; assay type: toxicity, cell-based; conditions: read-out: Ratio IC50
[8] = Selectivity index, ratio of IC50 for human HepG2 cells to IC50 for CQ, MFQ-susceptible Plasmodium falciparum D6 clone Sierra 1/UNC isolate; assay type: toxicity, cell-based; conditions: read-out: Ratio IC50
Plasmodium falciparum [9] = assay: Resistance index, ratio of IC90 for CQ, MFQ-resistant Plasmodium falciparum TM91C235 clone Southeast asian isolate to IC90 for CQ, MFQ-susceptible Plasmodium falciparum D6 clone Sierra 1/UNC isolate; assay type: functional; outline: as §1
Plasmodium falciparum [10] = assay: Resistance index, ratio of IC90 for CQ-resistant, MFQ-susceptible Plasmodium falciparum W2 clone Indochina 1 isolate to IC90 for CQ, MFQ-susceptible Plasmodium falciparum D6 clone Sierra 1/UNC isolate; assay type: functional; outline: as §1

Chain of Botulinum neurotoxin type A (Clostridium botulinum) (P0DPI0 2-448 limits assumed): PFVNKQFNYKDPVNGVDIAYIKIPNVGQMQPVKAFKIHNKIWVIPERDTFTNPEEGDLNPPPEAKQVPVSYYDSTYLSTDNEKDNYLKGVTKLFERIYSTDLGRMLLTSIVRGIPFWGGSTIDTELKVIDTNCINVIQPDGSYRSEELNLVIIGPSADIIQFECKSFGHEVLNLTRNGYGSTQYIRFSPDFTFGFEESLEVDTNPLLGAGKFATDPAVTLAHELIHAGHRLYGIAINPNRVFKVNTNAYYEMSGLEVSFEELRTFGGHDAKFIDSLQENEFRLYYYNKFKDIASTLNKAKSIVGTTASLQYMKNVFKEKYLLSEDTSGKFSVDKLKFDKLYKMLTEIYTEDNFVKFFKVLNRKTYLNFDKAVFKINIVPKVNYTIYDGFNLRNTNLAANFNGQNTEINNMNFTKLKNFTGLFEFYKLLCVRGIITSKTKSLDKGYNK
Chain of Botulinum neurotoxin type A (P0DPI0 2-448 limits assumed): as above

CC(=O)O[C@@H]1CC[C@@]2(C)[C@@H](C1)C[C@@H](OC(C)=O)[C@@H]1[C@@H]2C[C@H](OC(C)=O)[C@]2(C)[C@@H]([C@H](C)CCCNCCNc3ccnc4cc(Cl)ccc34)CC[C@@H]12
IC90 (Plasmodium falciparum [1]): 34.2 nM
IC90 (Plasmodium falciparum [2]): 77.9 nM
inhibition [3]: 74%
IC50 [4]: 3800 nM
Ki [4]: 6990 nM
IC90 (Plasmodium falciparum [5]): 32.5 nM

CC(=O)O[C@H]1C[C@H]2[C@@H]([C@H](OC(C)=O)C[C@@H]3C[C@H](O)CC[C@@]32C)[C@@H]2CC[C@H]([C@H](C)CCCNCCCCNc3ccnc4cc(Cl)ccc34)[C@@]12C
IC50 (Plasmodium falciparum [1]): 52.1 nM
IC50 (HepG2): 1580 nM
selectivity ratio [6]: 47
IC50 (Plasmodium falciparum [2]): 56.3 nM
inhibition [3]: 80.8%
selectivity ratio [7]: 28
IC50 (Plasmodium falciparum [5]): 33.8 nM
selectivity ratio [8]: 30

CC(=O)O[C@H]1C[C@H]2[C@@H]([C@H](OC(C)=O)C[C@@H]3C[C@@H](NCCCCCCNc4ccnc5cc(Cl)ccc45)CC[C@@]32C)[C@@H]2CC[C@H]([C@H](C)CCCNCCCCCCNc3ccnc4cc(Cl)ccc34)[C@@]12C
inhibition [3]: 89.6%
Ki [4]: 389 nM

CC(=O)O[C@@H]1CC[C@@]2(C)[C@@H](C1)C[C@@H](OC(C)=O)[C@@H]1[C@@H]2C[C@H](OC(C)=O)[C@]2(C)[C@@H]([C@H](C)CCCNCCCCCCNc3ccnc4cc(Cl)ccc34)CC[C@@H]12
IC50 (Plasmodium falciparum [1]): 91 nM
IC50 (HepG2): 2640 nM
selectivity ratio [6]: 47
IC50 (Plasmodium falciparum [2]): 104 nM
inhibition [3]: 83.3%
selectivity ratio [7]: 25
IC50 (Plasmodium falciparum [5]): 56.4 nM
selectivity ratio [8]: 29

CC(=O)O[C@@H]1CC[C@@]2(C)[C@@H](C1)C[C@@H](OC(C)=O)[C@@H]1[C@@H]2C[C@H](OC(C)=O)[C@]2(C)[C@@H]([C@H](C)CCCNCCCNc3ccnc4cc(Cl)ccc34)CC[C@@H]12
Ratio (Plasmodium falciparum [9]): 2.31
IC50 (Plasmodium falciparum [1]): 9.72 nM
IC90 (Plasmodium falciparum [1]): 13.8 nM
IC50 (HepG2): 980 nM
selectivity ratio [6]: 104
Ratio (Plasmodium falciparum [10]): 1.38
IC50 (Plasmodium falciparum [2]): 14.5 nM
IC90 (Plasmodium falciparum [2]): 31.9 nM
inhibition [3]: 81.4%
selectivity ratio [7]: 67
IC50 [4]: 2280 nM
Ki [4]: 5670 nM
IC50 (Plasmodium falciparum [5]): 9.42 nM
IC90 (Plasmodium falciparum [5]): 19 nM
selectivity ratio [8]: 101

CC(=O)O[C@H]1C[C@H]2[C@@H]([C@H](OC(C)=O)C[C@@H]3C[C@@H](NCCCCNc4ccnc5cc(Cl)ccc45)CC[C@@]32C)[C@@H]2CC[C@H]([C@H](C)CCCNCCCCNc3ccnc4cc(Cl)ccc34)[C@@]12C
inhibition [3]: 96.7%
Ki [4]: 300 nM

CC(=O)O[C@@H]1CC[C@@]2(C)[C@@H](C1)C[C@@H](OC(C)=O)[C@@H]1[C@@H]2C[C@H](OC(C)=O)[C@]2(C)[C@@H]([C@H](C)CCCN(C)CCCNc3ccnc4cc(Cl)ccc34)CC[C@@H]12
Ratio (Plasmodium falciparum [9]): 4.52
IC50 (Plasmodium falciparum [1]): 6.91 nM
IC90 (Plasmodium falciparum [1]): 10.5 nM
IC50 (HepG2): 1580 nM
selectivity ratio [6]: 134
Ratio (Plasmodium falciparum [10]): 1.61
IC50 (Plasmodium falciparum [2]): 22.3 nM
IC90 (Plasmodium falciparum [2]): 47.3 nM
inhibition [3]: 61.1%
selectivity ratio [7]: 71
IC50 [4]: 4480 nM
Ki [4]: 7690 nM
IC50 (Plasmodium falciparum [5]): 11.8 nM
IC90 (Plasmodium falciparum [5]): 16.9 nM
selectivity ratio [8]: 229

C[C@@H]1CC[C@H]2[C@@H](C)C(=O)O[C@@H]3O[C@@]4(C)CC[C@@H]1[C@]32OO4 [ARTEMISININ]
Ratio (Plasmodium falciparum [9]): 1.36
IC50 (Plasmodium falciparum [1]): 9 nM
IC90 (Plasmodium falciparum [1]): 12.8 nM
Ratio (Plasmodium falciparum [10]): 0.9
IC50 (Plasmodium falciparum [2]): 13.4 nM
IC90 (Plasmodium falciparum [2]): 17.4 nM
IC50 (Plasmodium falciparum [5]): 6.7 nM
IC90 (Plasmodium falciparum [5]): 11.5 nM

CC(=O)O[C@H]1C[C@H]2[C@@H]([C@H](OC(C)=O)C[C@@H]3C[C@H](NC(=O)OC(C)(C)C)CC[C@@]32C)[C@@H]2CC[C@H]([C@H](C)CCCN(C)CCCNc3ccnc4cc(Cl)ccc34)[C@@]12C
inhibition [3]: 59.6%
IC50 [4]: 6620 nM

CC(=O)O[C@H]1C[C@H]2[C@@H]([C@H](OC(C)=O)C[C@@H]3C[C@H](NC(=O)OC(C)(C)C)CC[C@@]32C)[C@@H]2CC[C@H]([C@H](C)CCCNCCCNc3ccnc4cc(Cl)ccc34)[C@@]12C
inhibition [3]: 74.9%
IC50 [4]: 3240 nM

CC(=O)O[C@H]1C[C@H]2[C@@H]([C@H](OC(C)=O)C[C@@H]3C[C@H](O)CC[C@@]32C)[C@@H]2CC[C@H]([C@H](C)CCCNCCCCCCNc3ccnc4cc(Cl)ccc34)[C@@]12C
IC50 (Plasmodium falciparum [1]): 36.6 nM
IC50 (HepG2): 2040 nM
selectivity ratio [6]: 60
IC50 (Plasmodium falciparum [2]): 40.6 nM
inhibition [3]: 62.9%
selectivity ratio [7]: 50
IC50 (Plasmodium falciparum [5]): 33.9 nM
selectivity ratio [8]: 56

CC(=O)N[C@@H]1CC[C@@]2(C)[C@@H](C1)C[C@@H](OC(C)=O)[C@@H]1[C@@H]2C[C@H](OC(C)=O)[C@]2(C)[C@@H]([C@H](C)CCCNCCCNc3ccnc4cc(Cl)ccc34)CC[C@@H]12
Ratio (Plasmodium falciparum [9]): 1.09
IC50 (Plasmodium falciparum [1]): 12.8 nM
IC90 (Plasmodium falciparum [1]): 36.5 nM
IC50 (HepG2): 1450 nM
selectivity ratio [6]: 55
Ratio (Plasmodium falciparum [10]): 0.98
IC50 (Plasmodium falciparum [2]): 28.1 nM
IC90 (Plasmodium falciparum [2]): 39.9 nM
inhibition [3]: 77.3%
selectivity ratio [7]: 51
IC50 [4]: 4920 nM
IC50 (Plasmodium falciparum [5]): 26.4 nM
IC90 (Plasmodium falciparum [5]): 35.8 nM
selectivity ratio [8]: 114

CC(=O)O[C@@H]1CC[C@@]2(C)[C@@H](C1)C[C@@H](OC(C)=O)[C@@H]1[C@@H]2C[C@H](OC(C)=O)[C@]2(C)[C@@H]([C@H](C)CCCNCCCCNc3ccnc4cc(Cl)ccc34)CC[C@@H]12
IC50 (Plasmodium falciparum [1]): 46.5 nM
IC50 (HepG2): 2560 nM
selectivity ratio [6]: 107
IC50 (Plasmodium falciparum [2]): 54.5 nM
inhibition [3]: 69%
selectivity ratio [7]: 47
IC50 (Plasmodium falciparum [5]): 23.9 nM
selectivity ratio [8]: 55

CC(=O)O[C@H]1C[C@H]2[C@@H]([C@H](OC(C)=O)C[C@@H]3C[C@H](NC(=O)OC(C)(C)C)CC[C@@]32C)[C@@H]2CC[C@H]([C@H](C)CCCN(CCCNc3ccnc4cc(Cl)ccc34)CCC[C@@H](C)[C@H]3CC[C@H]4[C@@H]5[C@H](OC(C)=O)C[C@@H]6C[C@H](NC(=O)OC(C)(C)C)CC[C@]6(C)[C@H]5C[C@H](OC(C)=O)[C@]34C)[C@@]12C
IC50 (HepG2): 35400 nM
selectivity ratio [6]: 96
IC50 (Plasmodium falciparum [2]): 369 nM
inhibition [3]: 6.42%
selectivity ratio [7]: 96
selectivity ratio [8]: 96

CCN(CC)CCCC(C)Nc1ccnc2cc(Cl)ccc12 (stereo unspecified) [CHLOROQUINE]
IC90 (Plasmodium falciparum [1]): 16.1 nM
IC90 (Plasmodium falciparum [2]): 373 nM
inhibition [3]: 6.51%
IC90 (Plasmodium falciparum [5]): 698 nM

CC(=O)O[C@H]1C[C@H]2[C@@H]([C@H](OC(C)=O)C[C@@H]3C[C@H](NCCCCCCNc4ccnc5cc(Cl)ccc45)CC[C@@]32C)[C@@H]2CC[C@H]([C@H](C)CCCNCCCCCCNc3ccnc4cc(Cl)ccc34)[C@@]12C
inhibition [3]: 95.5%
Ki [4]: 285 nM

CC(=O)O[C@H]1C[C@H]2[C@@H]([C@H](OC(C)=O)C[C@@H]3CC(=O)CC[C@@]32C)[C@@H]2CC[C@H]([C@H](C)CCCNCCCCNc3ccnc4cc(Cl)ccc34)[C@@]12C
IC50 (HepG2): 1230 nM
selectivity ratio [6]: 7
IC50 (Plasmodium falciparum [2]): 214 nM
inhibition [3]: 81.5%
selectivity ratio [7]: 6
IC50 (Plasmodium falciparum [5]): 175 nM
selectivity ratio [8]: 6

CC(=O)O[C@H]1C[C@H]2[C@@H]([C@H](OC(C)=O)C[C@@H]3C[C@H](NCCCCCCNc4ccnc5cc(Cl)ccc45)CC[C@@]32C)[C@@H]2CC[C@H]([C@H](C)CCCNCCCCNc3ccnc4cc(Cl)ccc34)[C@@]12C
inhibition [3]: 93.7%
Ki [4]: 300 nM

Clc1ccc2c(NCCNC34CC5CC(CC(C5)C3)C4)ccnc2c1
IC50 [4]: 11800 nM

CC(=O)O[C@H]1C[C@H]2[C@@H]([C@H](OC(C)=O)C[C@@H]3CC(=O)CC[C@@]32C)[C@@H]2CC[C@H]([C@H](C)CCCNCCCCCCNc3ccnc4cc(Cl)ccc34)[C@@]12C
IC50 (Plasmodium falciparum [1]): 47.5 nM
IC50 (HepG2): 1280 nM
selectivity ratio [6]: 30
IC50 (Plasmodium falciparum [2]): 51.6 nM
inhibition [3]: 77.2%
selectivity ratio [7]: 25
IC50 (Plasmodium falciparum [5]): 42.1 nM
selectivity ratio [8]: 27

CC(=O)O[C@H]1C[C@H]2[C@@H]([C@H](OC(C)=O)C[C@@H]3C[C@@H](NCCCCCCNc4ccnc5cc(Cl)ccc45)CC[C@@]32C)[C@@H]2CC[C@H]([C@H](C)CCCNCCCCNc3ccnc4cc(Cl)ccc34)[C@@]12C
inhibition [3]: 95.4%
Ki [4]: 103 nM

N=C(N)c1ccc(Oc2ccc(-c3cc4ccc(C(=N)N)cc4[nH]3)cc2)cc1
IC50 [4]: 2620 nM
